Measured values as given in ChEMBL document CHEMBL4257575, “Discovery of Novel Flavonoid Dimers To Reverse Multidrug Resistance Protein 1 (MRP1, ABCC1) Mediated Drug Resistance in Cancers Using a High Throughput Platform with "Click Chemistry"” (J Med Chem, 2018).

Each molecule was assayed against Multidrug resistance-associated protein 1 (Homo sapiens, UniProt P33527) (assay: Inhibition of MRP1 in human 2008/MRP1 cells assessed as potentiation of doxorubicin-induced cytotoxicity by measuring cell survival at 2 uM after 5 days by MTS assay relative to control). Settings: 120 h.
Chain of Multidrug resistance-associated protein 1 (P33527 whole entry): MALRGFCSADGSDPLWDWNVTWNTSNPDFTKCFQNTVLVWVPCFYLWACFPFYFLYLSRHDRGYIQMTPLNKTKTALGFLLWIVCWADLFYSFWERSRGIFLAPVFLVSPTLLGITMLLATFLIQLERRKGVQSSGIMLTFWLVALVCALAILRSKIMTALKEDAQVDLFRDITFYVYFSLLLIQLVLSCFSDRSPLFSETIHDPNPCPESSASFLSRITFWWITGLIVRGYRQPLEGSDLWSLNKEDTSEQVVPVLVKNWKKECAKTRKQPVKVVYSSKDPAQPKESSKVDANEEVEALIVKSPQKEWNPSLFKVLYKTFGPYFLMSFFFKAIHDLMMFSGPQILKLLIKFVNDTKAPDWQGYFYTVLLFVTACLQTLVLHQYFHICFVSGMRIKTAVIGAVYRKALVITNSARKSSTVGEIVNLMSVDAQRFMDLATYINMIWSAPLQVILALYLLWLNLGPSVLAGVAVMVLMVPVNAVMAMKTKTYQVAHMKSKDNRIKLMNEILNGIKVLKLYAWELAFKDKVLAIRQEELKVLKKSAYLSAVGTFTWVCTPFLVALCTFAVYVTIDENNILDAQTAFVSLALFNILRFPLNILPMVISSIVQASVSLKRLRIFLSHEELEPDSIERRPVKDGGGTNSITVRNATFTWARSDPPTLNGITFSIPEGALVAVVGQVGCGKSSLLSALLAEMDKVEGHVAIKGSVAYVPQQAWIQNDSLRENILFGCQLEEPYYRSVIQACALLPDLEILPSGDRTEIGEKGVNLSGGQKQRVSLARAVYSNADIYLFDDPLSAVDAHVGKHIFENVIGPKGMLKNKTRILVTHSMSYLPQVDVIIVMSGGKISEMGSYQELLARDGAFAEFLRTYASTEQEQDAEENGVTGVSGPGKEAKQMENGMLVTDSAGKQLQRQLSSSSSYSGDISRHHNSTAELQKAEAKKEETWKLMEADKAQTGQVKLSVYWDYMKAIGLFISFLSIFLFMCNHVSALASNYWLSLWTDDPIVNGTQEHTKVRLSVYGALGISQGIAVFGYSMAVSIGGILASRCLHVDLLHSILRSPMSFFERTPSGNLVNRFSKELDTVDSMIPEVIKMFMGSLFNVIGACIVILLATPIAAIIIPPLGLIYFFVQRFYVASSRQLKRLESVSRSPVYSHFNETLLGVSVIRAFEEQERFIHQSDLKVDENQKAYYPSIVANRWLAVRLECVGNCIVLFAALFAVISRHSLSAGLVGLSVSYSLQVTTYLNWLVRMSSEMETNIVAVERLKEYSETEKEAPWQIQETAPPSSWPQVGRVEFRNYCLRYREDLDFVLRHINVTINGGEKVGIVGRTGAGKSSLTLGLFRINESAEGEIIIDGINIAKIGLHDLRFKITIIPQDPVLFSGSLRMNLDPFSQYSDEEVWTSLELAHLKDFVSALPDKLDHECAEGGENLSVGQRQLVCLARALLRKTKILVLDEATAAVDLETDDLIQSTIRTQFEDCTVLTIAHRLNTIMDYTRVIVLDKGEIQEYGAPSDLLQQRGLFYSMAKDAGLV
Type: cell-based
How it was run: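 2008/MRP1 cells (retroviral human MRP1 transfectant; RPMI 1640, 10% FBS) at 4,000 per well, with 100 nM doxorubicin plus crude, unpurified click products in DMSO: 2 µM in the primary screen, 1 µM in the secondary. Incubated 5 days at 37 °C. MTS/PMS added for 2 h at 37 °C, absorbance read at 490 nm. % survival is relative to wells without DOX or product. Run in triplicate, at least three experiments.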

Point of comparison: `Cc1ccc(C(=O)/C=C/c2ccc(OCCCCc3cn(CCOCCOCCOc4ccc(-c5oc6ccccc6c(=O)c5OCc5ccccc5)cc4)nn3)cc2)c(O)c1`, Survival 71%. Against it:
- COCOc1cc(OCc2ccccc2)c2c(=O)cc(-c3ccc(OCCCc4cn(CCOCCOCCOc5ccc(-c6cc(=O)c7cc(C)ccc7o6)cc5)nn4)cc3)oc2c1 — lower, 53%
- [N-]=[N+]=NCCOc1ccc2c(=O)cc(-c3ccccc3)oc2c1 — higher, 79%
- O=C(/C=C/c1ccc(OCCCCc2cn(CCOCCOCCOc3ccc(-c4oc5ccccc5c(=O)c4OCc4ccccc4)cc3)nn2)cc1)c1ccccc1O — lower, 61%
- CCc1ccc(O)c(C(=O)/C=C/c2ccc(OCCCCc3cn(CCOCCOCCOc4ccc(-c5oc6ccccc6c(=O)c5OCc5ccccc5)cc4)nn3)cc2)c1 — higher, 77%
- O=c1[nH]c(-c2ccc(OCCCc3cn(CCOCCOCCOc4ccc(-c5oc6ccccc6c(=O)c5OCc5ccccc5)cc4)nn3)cc2)nc2ccccc12 — lower, 68%
- Cc1ccc(O)c(C(=O)/C=C/c2ccc(OCCCCc3cn(CCOCCOCCOc4ccc(-c5oc6ccccc6c(=O)c5OCc5ccccc5)cc4)nn3)cc2)c1 — higher, 76%
- C#CCCN1C(=O)c2ccccc2C1=O — higher, 83%
- COc1cccc(COc2c(-c3ccc(OCCOCCn4cc(CN(Cc5ccccc5)Cc5cn(CCOCCOc6ccc(-c7oc8ccccc8c(=O)c7OCc7cccc(OC)c7)cc6)nn5)nn4)cc3)oc3ccccc3c2=O)c1 — higher, 80%
- O=c1cc(-c2ccccc2)oc2cc(OCCCCc3cn(CCOCCOc4ccc(-c5cc(=O)c6cc(F)ccc6o5)cc4)nn3)ccc12 — lower, 52%
- O=c1cc(-c2ccc(OCCOCCOCCn3cc(CN4CCN(Cc5cn(CCOCCOCCOc6ccc(-c7cc(=O)c8ccccc8o7)cc6)nn5)CC4)nn3)cc2)oc2ccccc12 — higher, 100%
- Cc1ccc2oc(-c3ccc(OCCOCCOCCn4cc(CCCOc5ccc(-c6cc(=O)c7ccccc7o6)cc5)nn4)cc3)cc(=O)c2c1 — lower, 51%
- O=C(/C=C/c1ccc(OCCCCc2cn(CCOCCOCCOc3ccc4c(=O)cc(-c5ccccc5)oc4c3)nn2)cc1)c1ccccc1O — higher, 72%
- O=c1cc(-c2ccc(OCCCc3cn(CCOCCOc4cccc(-c5oc6ccccc6c(=O)c5OCc5ccccc5)c4)nn3)cc2)oc2ccc(F)cc12 — higher, 79%
- O=c1c(OCc2ccccc2)c(-c2ccc(OCCOCCOCCn3cc(CN4CCN(Cc5cn(CCOCCOCCOc6ccc(-c7oc8ccccc8c(=O)c7OCc7ccccc7)cc6)nn5)CC4)nn3)cc2)oc2ccccc12 — higher, 96%
- O=c1[nH]c(-c2ccc(OCCCc3cn(CCOCCOc4ccc(-c5cc(=O)c6ccccc6o5)cc4)nn3)cc2)nc2ccccc12 — lower, 58%
- O=c1cc(-c2ccc(OCCOCCOCCn3cc(CNc4ccccc4)nn3)cc2)oc2ccc(F)cc12 — higher, 90%
- O=c1cc(-c2ccc(OCCOCCOCCn3cc(-c4ccc(-c5cn(CCOCCOCCOc6ccc(-c7cc(=O)c8cc(F)ccc8o7)cc6)nn5)cc4)nn3)cc2)oc2ccc(F)cc12 — higher, 83%
- O=C(/C=C/c1ccc(OCCCCc2cn(CCOCCOCCOc3ccc(-c4oc5ccccc5c(=O)c4OCc4ccccc4)cc3)nn2)cc1)c1ccc(F)cc1O — lower, 68%
- Cc1ccc(C(=O)/C=C/c2ccc(OCCCCc3cn(CCOCCOCCOc4ccc(-c5cc(=O)c6ccccc6o5)cc4)nn3)cc2)c(O)c1 — lower, 55%
- COCOc1cc(OCc2ccccc2)c2c(=O)cc(-c3ccc(OCCCc4cn(CCOCCOc5ccc(-c6oc7ccccc7c(=O)c6OCc6cccc(OC)c6)cc5)nn4)cc3)oc2c1 — higher, 79%
- COc1cccc(COc2c(-c3ccc(OCCOCCn4cc(CCCCOc5ccc(C=O)cc5)nn4)cc3)oc3ccccc3c2=O)c1 — higher, 76%
- Cc1ccc2oc(-c3ccc(OCCOCCOCCn4cc(CCCCOc5ccc6c(=O)cc(-c7ccccc7)oc6c5)nn4)cc3)cc(=O)c2c1 — lower, 51%
- O=C(/C=C/c1ccc(OCCCCc2cn(CCOCCOCCOc3ccc(-c4cc(=O)c5ccccc5o4)cc3)nn2)cc1)c1ccc(F)cc1O — lower, 55%
- O=Cc1ccc(OCCCCc2cn(CCOCCOCCOc3ccc(-c4cc(=O)c5ccccc5o4)cc3)nn2)cc1 — lower, 70%
- C#CCCCCOc1ccc(/C=C/C(=O)c2cc(C)ccc2O)cc1 — higher, 100%
- O=c1cc(-c2ccccc2)oc2cc(OCCOCc3cn(CCOCCOCCOc4ccc(-c5cc(=O)c6cc(F)ccc6o5)cc4)nn3)ccc12 — lower, 53%
- O=c1cc(-c2ccccc2)oc2cc(OCCOCCOCCn3cc(CN(CCOc4ccc5c(=O)cc(-c6ccccc6)oc5c4)Cc4ccccc4)nn3)ccc12 — lower, 51%
- CN(CCN(C)Cc1cn(CCOCCOc2ccc3oc(-c4ccccc4)cc(=O)c3c2)nn1)Cc1cn(CCOCCOc2ccc3c(=O)cc(-c4ccccc4)oc3c2)nn1 — higher, 99%
- Cc1ccc2oc(-c3ccc(OCCOCCOCCn4cc(CN(Cc5ccccc5)Cc5cn(CCOCCOCCOc6ccc(-c7cc(=O)c8cc(C)ccc8o7)cc6)nn5)nn4)cc3)cc(=O)c2c1 — lower, 52%
- O=c1cc(-c2ccccc2)oc2cc(OCCOCc3cn(CCOc4cccc5c(=O)cc(-c6ccccc6)oc45)nn3)ccc12 — lower, 68%
- O=c1cc(-c2ccccc2)oc2cc(OCCOCCn3cc(-c4ccc(-c5cn(CCOCCOc6ccc7oc(-c8ccccc8)cc(=O)c7c6)nn5)cc4)nn3)ccc12 — higher, 79%
- CN(CCN(C)Cc1cn(CCOc2ccc3occ(-c4ccccc4)c(=O)c3c2)nn1)Cc1cn(CCOc2ccc3c(=O)cc(-c4ccccc4)oc3c2)nn1 — higher, 90%
- C#CCCCCOc1ccc2c(=O)cc(-c3ccccc3)oc2c1 — higher, 99%
- O=c1cc(-c2ccc(OCCOCCn3cc(CCCOc4ccc(-c5cc(=O)c6cc(F)ccc6o5)cc4)nn3)cc2)oc2ccccc12 — higher, 93%
- O=c1cc(-c2ccc(OCCCc3cn(CCOCCOc4cccc(-c5oc6ccccc6c(=O)c5OCc5ccccc5)c4)nn3)cc2)oc2ccccc12 — lower, 54%
- O=c1cc(-c2ccc(OCCCc3cn(CCOCCOc4ccc(-c5oc6ccccc6c(=O)c5OCc5ccccc5)cc4)nn3)cc2)oc2ccccc12 — lower, 50%
- O=c1cc(-c2ccc(OCCOCCn3cc(CN4CCN(Cc5cn(CCOCCOc6ccc(-c7cc(=O)c8ccccc8o7)cc6)nn5)CC4)nn3)cc2)oc2ccccc12 — higher, 116%
- O=c1cc(-c2ccccc2)oc2cc(OCCn3cc(CN4CCN(Cc5cn(CCOc6ccc7occ(-c8ccccc8)c(=O)c7c6)nn5)CC4)nn3)ccc12 — higher, 93%
- O=c1cc(-c2ccccc2)oc2cc(OCCOCCn3cc(CN(Cc4cn(CCOCCOc5ccc6oc(-c7ccccc7)cc(=O)c6c5)nn4)Cc4cn(CCOCCOc5ccc6oc(-c7ccccc7)cc(=O)c6c5)nn4)nn3)ccc12 — higher, 83%
- O=c1cc(-c2ccc(OCCOCCOCCn3cc(-c4ccc(-c5cn(CCOCCOCCOc6ccc(-c7cc(=O)c8ccccc8o7)cc6)nn5)cc4)nn3)cc2)oc2ccccc12 — higher, 83%
- O=c1cc(-c2ccccc2)oc2cc(OCCN(Cc3ccccc3)Cc3cn(CCOCCOCCOc4ccc(-c5oc6ccccc6c(=O)c5OCc5ccccc5)cc4)nn3)ccc12 — lower, 65%
- O=c1cc(-c2ccccc2)oc2cc(OCCOCCOCCn3cc(-c4cccc(-c5cn(CCOCCOCCOc6ccc7c(=O)cc(-c8ccccc8)oc7c6)nn5)c4)nn3)ccc12 — higher, 74%
- COCOc1cc(OCc2ccccc2)c2c(=O)cc(-c3ccc(OCCCc4cn(CCOCCOc5ccc(-c6oc7ccccc7c(=O)c6OCc6ccccc6)cc5)nn4)cc3)oc2c1 — higher, 88%
- Cc1ccc(C(=O)/C=C/c2ccc(OCCCCc3cn(CCOCCOc4cccc(-c5oc6ccccc6c(=O)c5OCc5ccccc5)c4)nn3)cc2)c(O)c1 — higher, 79%
